Data on 1 compound can be found in publication PMC5115981 (Cancer chemotherapy and pharmacology, 2016).

Usually fraction unbound stands for free concentration divided by total concentration. Usually IC50 stands for the concentration at which inhibition is half-maximal.

The nature of series [1]: Mouse liver microsome incubation for glucuronide metabolism. Format: in vitro ADME. The settings on record: mouse liver microsomes 0.25 mg/mL, alamethicin, UDPGA. A digest of the protocol: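 Glucuronidation incubation used microsomes from female heterozygous Foxn1nu/Foxn1+ mouse liver. Mix: 0.1 M phosphate (pH 7.4), 0.25 mg/mL microsomal protein, 25 µg/mL alamethicin, 50 mM Tris-HCl, 10 mM MgCl2 and 1,000 ng/mL drug. A mix without UDPGA served as negative control. Samples were analysed twice: SRM monitoring of the m/z 613 glucuronide channel, then MRM quantitation of parent depletion against a curve in buffer with 0.25 mg/mL BSA. Parent expressed relative to time 0.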

The nature of series [2]: Plasma protein binding by rapid equilibrium dialysis. Format: in vitro ADME, mouse. The settings on record: for fraction unbound at 4 h, 1000 ng/mL: mouse, plasma, pH 7.2, plasma protein binding. In a few lines:
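Rapid equilibrium dialysis with control mouse plasma spiked to 1,000 ng/mL from a DMSO stock (organic <0.1%). Four 200 µL replicates were dialysed against PBS (pH 7.2), shaken at 37 °C for 4 h. Both compartments were quantified by LC-MS/MS against a curve in 1:1 PBS:plasma, with samples diluted to match the matrix. Assay LLQ was 1 ng/mL.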

In series [3] the test system is pSTAT3 from IL-6 induction in a Cal33 cell line. The settings on record: read-out: IC50, inhibiting pSTAT3 from IL-6 induction; cited from earlier work.
The next series deals with mice. Nature of the series: Multiple dose. It is filed as in vivo, mouse. The settings on record: IV daily for 5 days at 4, 2.7, 1.3 mg/kg, female mice. A digest of the protocol:
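Female heterozygous Foxn1nu/Foxn1+ mice, 5 per group, fasted overnight before dosing. Test compound given IV by lateral tail vein daily for 5 days, in 10% Solutol HS15 in sterile water at 0.01 ml/g body weight; a vehicle group was included. Body weights tracked before, during and after dosing over a 14 day observation period, followed by necropsy for gross pathology.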

Series [4] can be described thus: Stability of UPCDC-10205 in mouse plasma. Format: in vitro ADME. A digest of the protocol:
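Assay evaluation in control mouse plasma used QCs at 2.5, 30 and 800 ng/mL. 100 µL samples were spiked with deuterated internal standard, precipitated with acetonitrile, and supernatants dried at 37 °C under nitrogen before positive-ion MRM LC-MS/MS. Recovery and ion suppression were assessed at the 30 ng/mL QC. Also tested: bench stability during sample preparation for 4 h at room temperature, and three −80 °C freeze/thaw cycles.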

The nature of series [5]: Mouse liver microsome incubation. It is filed as in vitro ADME. In a few lines: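 Microsomes from livers of female heterozygous Foxn1nu/Foxn1+ mice, with protein measured against a BSA standard. Incubations contained 0.5 mg/mL microsomal protein, 1,000 ng/mL drug, […], 0.1 M phosphate (pH 7.4) and <0.1% acetonitrile. Stopped with acetonitrile at 0, 15, 30, 45, 60 and 90 min, in triplicate. A positive control was run at 0 and 90 min. LC-MS used an analogue internal standard and calibrators in buffer with 0.5 mg/mL BSA. Results given as % of 0 min.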

[6] abbreviates: mouse plasma spiked at 1,000 ng/mL, RED, 37 °C, 4 hours, calculated using the LLQ value (1 ng/mL).

Regarding `COc1ccc(C2=Nn3c(nnc3-c3cc(-c4ccc(Cl)cc4)n[nH]3)SC2C)cc1` (centres unmarked) [UPCDC-10205, 3-(3-(4-chlorophenyl)-1H-pyrazole-5-yl)-6-(4-methoxyphenyl)-7-methyl-7H-[1,2,4]triazolo[3,4-b][1,3,4]thiadiazine], the “UPCDC-10205 remaining relative to time 0 after 60 min” value in series [1] came out at 67%. In addition, the “concentration in the plasma portion of the RED device” value in series [2] (average of 4 replicates, 37 °C, 4 hours) was 1,091 ng/mL. The “concentration in the saline buffer portion of the RED device” value in series [2] (below the 1 ng/mL assay LLQ) amounted to 0.2 ng/mL. Moreover, in series [2] (setting [6]), the plasma protein binding was over 99.9% and the fraction unbound at 4 h, 1000 ng/mL is under 0.0009. In series [2] (mouse plasma spiked at 1,000 ng/mL, RED, 37 °C, 4 hours, calculated using 0.2 ng/mL), the fraction unbound at 4 h, 1000 ng/mL was about 0.0002. For the same compound, the half-inhibitory concentration (IC50) in series [3] is 2200 nM. Also, in the series on mice, the “body weights vs vehicle control group, multiple dose” value is “no statistical differences” and the “gross pathology upon necropsy, multiple dose” value is “no signs of gross pathology”. In addition, in the series on mice (14 day observation), the “signs or symptoms of toxicity, multiple dose” value is recorded as “not toxic”. Also, the “stability in plasma during sample preparation” value in series [4] (QCM (30 ng/mL), 4 h at room temperature) was 100.8%. Also, the recovery at 30 ng/mL in series [4] (mouse) amounted to 112%. In addition, the “metabolic stability among the four analogues” value in series [5] (mouse liver microsome incubation) is reported as “metabolically most stable”. The “substrate depletion in the initial incubation” value in series [5] (mouse liver microsomes, NADPH, 90 min) is 20%.
